Experimental data from ChEMBL document CHEMBL3608275, “Synthesis, nicotinic acetylcholine receptor binding, in vitro and in vivo pharmacology properties of 3'-(substituted pyridinyl)-deschloroepibatidine analogs” (Bioorg Med Chem, 2015).

What was measured:
[1] = molecular target: T1, Neuronal acetylcholine receptor; alpha4/beta2 (Rattus norvegicus, UniProt P09483+P12390); experiment: Displacement of [3H]-epibatidine from alpha4beta2 nAChR in rat cerebral cortex homogenates after 4 hrs by liquid scintillation counting; format: tissue-based
T1 sequence (P09483 whole entry): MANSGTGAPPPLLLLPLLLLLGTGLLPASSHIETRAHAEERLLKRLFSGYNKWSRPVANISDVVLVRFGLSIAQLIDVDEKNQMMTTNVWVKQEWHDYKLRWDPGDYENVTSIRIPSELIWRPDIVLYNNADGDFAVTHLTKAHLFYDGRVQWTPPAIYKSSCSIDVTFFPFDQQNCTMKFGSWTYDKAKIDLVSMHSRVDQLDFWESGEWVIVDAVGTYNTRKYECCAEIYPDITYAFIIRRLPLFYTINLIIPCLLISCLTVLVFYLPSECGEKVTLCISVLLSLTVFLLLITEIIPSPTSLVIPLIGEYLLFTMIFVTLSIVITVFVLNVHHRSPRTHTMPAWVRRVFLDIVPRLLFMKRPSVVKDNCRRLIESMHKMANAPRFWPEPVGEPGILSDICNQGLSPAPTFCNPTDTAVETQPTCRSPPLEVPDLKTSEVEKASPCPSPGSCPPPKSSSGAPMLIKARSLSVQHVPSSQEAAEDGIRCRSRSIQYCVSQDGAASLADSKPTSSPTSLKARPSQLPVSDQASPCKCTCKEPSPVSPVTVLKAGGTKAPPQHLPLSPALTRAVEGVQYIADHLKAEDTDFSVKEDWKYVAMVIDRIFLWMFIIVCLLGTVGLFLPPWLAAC
T1 sequence (P12390 whole entry): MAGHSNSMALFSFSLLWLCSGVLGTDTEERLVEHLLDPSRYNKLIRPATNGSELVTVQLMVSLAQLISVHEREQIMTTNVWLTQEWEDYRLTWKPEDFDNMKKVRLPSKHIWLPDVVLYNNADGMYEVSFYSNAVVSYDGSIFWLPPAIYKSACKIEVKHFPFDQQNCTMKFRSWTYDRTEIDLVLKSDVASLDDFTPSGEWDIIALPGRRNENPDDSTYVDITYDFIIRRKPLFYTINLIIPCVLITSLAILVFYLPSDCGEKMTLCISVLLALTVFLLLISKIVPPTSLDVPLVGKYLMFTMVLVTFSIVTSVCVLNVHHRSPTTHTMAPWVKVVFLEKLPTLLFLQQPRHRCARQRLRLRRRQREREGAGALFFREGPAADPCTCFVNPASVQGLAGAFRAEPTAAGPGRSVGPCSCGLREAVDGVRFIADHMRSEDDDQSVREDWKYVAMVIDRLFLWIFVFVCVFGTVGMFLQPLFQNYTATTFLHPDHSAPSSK

[2] = system: Mus musculus; experiment: Antinociceptive activity in mouse assessed as maximum latency at 10 mg/kg, administered as intratracheally after 5 mins by tail-flick assay; format: functional
[3] = system: Mus musculus; experiment: Antinociceptive activity in mouse assessed as jumping or licking of paw behavior at 10 mg/kg, sc after 5 mins by hot-plate test; format: functional
[4] = system: Mus musculus; experiment: Antinociceptive activity in sc dosed mouse assessed as reduction of body rectal temperature; format: functional
[5] = system: Mus musculus; experiment: Antinociceptive activity in sc dosed mouse assessed as spontaneous locomotor activity measured for 10 mins; format: functional
[6] = system: Mus musculus; experiment: Antinociceptive activity in intratracheally dosed mouse assessed as inhibition of nicotine-induced antinociception after 5 mins by tail-flick assay; format: functional
[7] = system: Mus musculus; experiment: Antinociceptive activity in sc dosed mouse assessed as inhibition of nicotine-induced antinociception after 5 mins by hot-plate test; format: functional
[8] = molecular target: T2, Neuronal acetylcholine receptor; alpha4/beta2 (Rattus norvegicus) (UniProt P09483+P12390); experiment: Agonist activity at rat alpha4beta2 nAChR expressed in Xenopus laevis oocytes assessed as mean current response at 100 uM by two-electrode voltage clamp electrophysiology assay relative to acetylcholine; format: cell-based
[9] = molecular target: T3, Neuronal acetylcholine receptor; alpha3/beta4 (Rattus norvegicus) (UniProt P04757+P12392); experiment: Agonist activity at rat alpha3beta4 nAChR expressed in Xenopus laevis oocytes assessed as mean current response at 100 uM by two-electrode voltage clamp electrophysiology assay relative to acetylcholine; format: cell-based
[10] = molecular target: Neuronal acetylcholine receptor subunit alpha-7 (Rattus norvegicus) (UniProt Q05941); experiment: Agonist activity at rat alpha7 nAChR expressed in Xenopus laevis oocytes assessed as mean current response at 100 uM by two-electrode voltage clamp electrophysiology assay relative to acetylcholine; format: cell-based
Neuronal acetylcholine receptor subunit alpha-7 (Rattus norvegicus), sequence (Q05941 whole entry): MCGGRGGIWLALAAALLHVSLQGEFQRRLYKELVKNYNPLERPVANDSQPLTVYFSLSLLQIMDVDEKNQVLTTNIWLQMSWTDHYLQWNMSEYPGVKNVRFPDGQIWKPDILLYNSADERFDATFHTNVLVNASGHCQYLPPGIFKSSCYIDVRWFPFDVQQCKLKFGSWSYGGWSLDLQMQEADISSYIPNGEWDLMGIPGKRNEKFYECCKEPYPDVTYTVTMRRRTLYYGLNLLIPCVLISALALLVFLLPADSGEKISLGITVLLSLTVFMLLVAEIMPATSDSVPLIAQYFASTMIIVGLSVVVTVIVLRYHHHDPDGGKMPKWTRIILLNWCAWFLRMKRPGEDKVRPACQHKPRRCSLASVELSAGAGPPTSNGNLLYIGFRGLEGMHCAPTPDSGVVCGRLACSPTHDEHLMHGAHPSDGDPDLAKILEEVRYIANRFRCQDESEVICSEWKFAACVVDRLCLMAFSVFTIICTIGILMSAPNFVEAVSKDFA

[11] = molecular target: T1, Neuronal acetylcholine receptor; alpha4/beta2; experiment: Antagonist activity at rat alpha4beta2 nAChR expressed in Xenopus laevis oocytes assessed as inhibition of acetylcholine-induced mean current response by two-electrode voltage clamp electrophysiology assay; format: cell-based
Procedure, shortened: (§1)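 Rat nAChRs in Xenopus oocytes under two-electrode voltage clamp. […] IC50 is taken from concentration-inhibition curves.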

[12] = molecular target: Neuronal acetylcholine receptor; alpha3/beta4 (Rattus norvegicus, UniProt P04757+P12392); experiment: Antagonist activity at rat alpha3beta4 nAChR expressed in Xenopus laevis oocytes assessed as inhibition of acetylcholine-induced mean current response by two-electrode voltage clamp electrophysiology assay; format: cell-based; procedure, shortened: as §1
Neuronal acetylcholine receptor; alpha3/beta4, sequence (P04757 whole entry): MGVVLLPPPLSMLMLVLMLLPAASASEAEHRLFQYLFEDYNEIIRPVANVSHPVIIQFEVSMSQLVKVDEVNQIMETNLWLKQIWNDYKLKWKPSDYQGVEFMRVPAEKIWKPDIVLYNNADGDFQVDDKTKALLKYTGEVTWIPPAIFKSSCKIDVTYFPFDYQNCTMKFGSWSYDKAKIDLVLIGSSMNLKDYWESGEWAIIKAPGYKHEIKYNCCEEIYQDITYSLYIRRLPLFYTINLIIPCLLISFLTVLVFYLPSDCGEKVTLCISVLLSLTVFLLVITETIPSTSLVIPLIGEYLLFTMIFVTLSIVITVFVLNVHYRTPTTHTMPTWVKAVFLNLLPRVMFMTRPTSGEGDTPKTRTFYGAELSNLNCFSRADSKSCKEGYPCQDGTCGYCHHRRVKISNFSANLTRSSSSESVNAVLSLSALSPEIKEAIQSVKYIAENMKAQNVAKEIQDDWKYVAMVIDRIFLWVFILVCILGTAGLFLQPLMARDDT
Neuronal acetylcholine receptor; alpha3/beta4, sequence (P12392 whole entry): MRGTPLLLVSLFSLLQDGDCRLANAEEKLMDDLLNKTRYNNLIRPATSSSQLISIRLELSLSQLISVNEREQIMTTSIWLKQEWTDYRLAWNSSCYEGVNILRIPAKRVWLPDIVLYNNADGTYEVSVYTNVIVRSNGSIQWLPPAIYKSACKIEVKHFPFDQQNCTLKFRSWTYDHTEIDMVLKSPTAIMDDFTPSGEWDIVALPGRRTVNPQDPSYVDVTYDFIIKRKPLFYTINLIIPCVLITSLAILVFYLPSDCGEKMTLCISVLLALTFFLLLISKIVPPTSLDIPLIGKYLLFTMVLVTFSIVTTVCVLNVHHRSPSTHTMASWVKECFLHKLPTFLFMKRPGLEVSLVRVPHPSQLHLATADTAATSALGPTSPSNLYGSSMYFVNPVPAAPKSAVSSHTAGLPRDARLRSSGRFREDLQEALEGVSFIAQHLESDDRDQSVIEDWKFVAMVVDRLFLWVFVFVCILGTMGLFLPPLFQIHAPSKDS

[13] = molecular target: Neuronal acetylcholine receptor subunit alpha-7 (Rattus norvegicus, UniProt Q05941); experiment: Antagonist activity at rat alpha7 nAChR expressed in Xenopus laevis oocytes assessed as inhibition of acetylcholine-induced mean current response by two-electrode voltage clamp electrophysiology assay; format: cell-based; procedure, shortened: as §1
Neuronal acetylcholine receptor subunit alpha-7, sequence (Q05941 whole entry): as the sequence (Q05941 whole entry) above

[14] = molecular target: Neuronal acetylcholine receptor subunit alpha-7 (Rattus norvegicus) (UniProt Q05941); experiment: Antagonist activity at rat alpha7 nAChR expressed in Xenopus laevis oocytes assessed as inhibition of acetylcholine-induced mean current response by measuring remaining current at 100 uM by two-electrode voltage clamp electrophysiology assay relative to control; values are per cent of control
[15] = molecular target: T2, Neuronal acetylcholine receptor; alpha4/beta2 (Rattus norvegicus); experiment: Antagonist activity at rat alpha4beta2 nAChR expressed in Xenopus laevis oocytes assessed as inhibition of acetylcholine-induced mean current response by measuring remaining current at 100 uM by two-electrode voltage clamp electrophysiology assay relative to control; values are per cent of control
[16] = molecular target: T3, Neuronal acetylcholine receptor; alpha3/beta4 (Rattus norvegicus); experiment: Antagonist activity at rat alpha3beta4 nAChR expressed in Xenopus laevis oocytes assessed as inhibition of acetylcholine-induced mean current response by measuring remaining current at 100 uM by two-electrode voltage clamp electrophysiology assay relative to control; values are per cent of control
[17] = system: Mus musculus; experiment: Antinociceptive activity in intratracheally dosed mouse assessed as maximum latency after 5 mins by tail-flick assay; conditions: inhaled or nasal
[18] = system: Mus musculus; experiment: Antinociceptive activity in sc dosed mouse assessed as jumping or licking of paw behavior after 5 mins by hot-plate test
[19] = system: Mus musculus; experiment: Antinociceptive activity in mouse assessed as inhibition of nicotine-induced antinociception at 1000 ug/kg, sc after 5 mins by hot-plate test; format: functional
[20] = system: Mus musculus; experiment: Antinociceptive activity in mouse assessed as reduction of body rectal temperature at 10 mg/kg, sc; format: functional; set-up: scale not given: the % may be the effect or the level left
[21] = system: Mus musculus; experiment: Antinociceptive activity in mouse assessed as spontaneous locomotor activity at 10 mg/kg, sc measured for 10 mins; format: functional
[22] = system: Mus musculus; experiment: Antinociceptive activity in mouse assessed as inhibition of nicotine-induced antinociception at 10000 ug/kg, sc after 5 mins by hot-plate test; format: functional

c1cncc(-c2cncc([C@H]3C[C@H]4CC[C@H]3N4)c2)c1 (racemic)
Ki [1]: 0.81 nM | Activity [2]: 3% | Activity [3]: 14% | ED50 [4]: 7 mg/kg | ED50 [5]: 3 mg/kg | AD50 [6]: 0.68 µg/kg | AD50 [7]: 2000 µg/kg | Activity [8]: 0% | Activity [9]: 4.5% | Activity [10]: 5.8% | IC50 [11]: 6400 nM | IC50 [12]: 22 µM | IC50 [13]: 117 µM | residual activity [14]: 59% | residual activity [15]: 5.3% | residual activity [16]: 14%

CN1CCC[C@H]1c1cccnc1 [NICOTINE]
ED50 [17]: 1.3 mg/kg | ED50 [18]: 0.65 mg/kg | ED50 [4]: 1 mg/kg | ED50 [5]: 0.5 mg/kg | Activity [8]: 40% | Activity [9]: 37% | Activity [10]: 43%

Fc1ccc(-c2cncc([C@H]3C[C@H]4CC[C@H]3N4)c2)cn1 (racemic)
Ki [1]: 0.13 nM | Activity [2]: 10% | Activity [3]: 10% | ED50 [4]: 2.78 mg/kg | ED50 [5]: 0.69 mg/kg | AD50 [6]: 2 µg/kg | inhibition in vivo at 1 mg/kg [19]: 10% | Activity [8]: 0% | Activity [9]: 5.5% | Activity [10]: 0% | IC50 [11]: 1300 nM | IC50 [12]: 33 µM | IC50 [13]: 60 µM | residual activity [14]: 36% | residual activity [15]: 7.9% | residual activity [16]: 41%

Clc1ccc([C@H]2C[C@H]3CC[C@H]2N3)cn1
ED50 [17]: 0.006 mg/kg | ED50 [18]: 0.004 mg/kg | ED50 [4]: 0.004 mg/kg | ED50 [5]: 0.001 mg/kg | Activity [8]: 131% | Activity [9]: 97% | Activity [10]: 150%

Clc1cc(-c2cncc([C@H]3C[C@H]4CC[C@H]3N4)c2)ccn1 (racemic)
Ki [1]: 0.29 nM | Activity [2]: 10% | Activity [3]: 30% | ED50 [4]: 6.2 mg/kg | ED50 [5]: 1.6 mg/kg | AD50 [6]: 110 µg/kg | inhibition in vivo at 1 mg/kg [19]: 36% | Activity [8]: 0% | Activity [9]: 6.5% | Activity [10]: 8.1% | IC50 [11]: 11000 nM | IC50 [12]: 20 µM | IC50 [13]: 97 µM | residual activity [14]: 47% | residual activity [15]: 5.7% | residual activity [16]: 10%

Clc1ccc(-c2cncc([C@H]3C[C@H]4CC[C@H]3N4)c2)cn1 (racemic)
Ki [1]: 0.12 nM | Activity [2]: 8% | Activity [3]: 17% | ED50 [4]: 5.5 mg/kg | ED50 [5]: 0.56 mg/kg | AD50 [6]: 0.5 µg/kg | inhibition in vivo at 1 mg/kg [19]: 10% | Activity [8]: 0% | Activity [9]: 3.1% | Activity [10]: 4.8% | IC50 [11]: 2700 nM | IC50 [12]: 24 µM | IC50 [13]: 66 µM | residual activity [14]: 38% | residual activity [15]: 4.8% | residual activity [16]: 12%

Fc1cc(-c2cncc([C@H]3C[C@H]4CC[C@H]3N4)c2)ccn1 (racemic)
Ki [1]: 0.18 nM | Activity [2]: 13% | Activity [3]: 34% | ED50 [4]: 5.2 mg/kg | ED50 [5]: 1.78 mg/kg | AD50 [6]: 1.2 µg/kg | inhibition in vivo at 1 mg/kg [19]: 46% | Activity [8]: 0% | Activity [9]: 9.5% | Activity [10]: 5.7% | IC50 [11]: 2900 nM | IC50 [12]: 23 µM | IC50 [13]: 233 µM | residual activity [14]: 90% | residual activity [15]: 8.1% | residual activity [16]: 18%

c1cnc2cc3c(cc2n1)[C@@H]1CNC[C@H]3C1 [VARENICLINE]
Activity [2]: 11% | Activity [3]: 10% | ED50 [4]: 2.8 mg/kg | ED50 [5]: 2.1 mg/kg | AD50 [6]: 0.2 µg/kg | AD50 [7]: 470 µg/kg | Activity [8]: 13% | Activity [9]: 66% | Activity [10]: 74%

COc1cc(-c2cncc([C@H]3C[C@H]4CC[C@H]3N4)c2)ccn1 (racemic)
Ki [1]: 0.094 nM | Activity [2]: 14% | Activity [3]: 50% | ED50 [4]: 10 mg/kg | AD50 [6]: 0.3 µg/kg | AD50 [7]: 900 µg/kg | Activity [8]: 0% | Activity [9]: 6.1% | Activity [10]: 16% | IC50 [11]: 1200 nM | IC50 [12]: 13 µM | IC50 [13]: 114 µM | residual activity [14]: 47% | residual activity [15]: 4% | residual activity [16]: 7.2%

Nc1ccc(-c2cncc([C@H]3C[C@H]4CC[C@H]3N4)c2)cn1 (racemic)
Ki [1]: 0.9 nM | Activity [2]: 3% | Activity [3]: 14% | Activity [20]: 0% | Activity [21]: 20% | AD50 [6]: 1.5 µg/kg | Activity [8]: 0% | Activity [9]: 0% | Activity [10]: 7% | inhibition in vivo at 10 mg/kg [22]: 50% | residual activity [14]: 46% | residual activity [15]: 5.7% | residual activity [16]: 5.4%

COc1ccc(-c2cncc([C@H]3C[C@H]4CC[C@H]3N4)c2)cn1 (racemic)
Ki [1]: 0.27 nM | Activity [2]: 8% | Activity [3]: 17% | ED50 [4]: 5.5 mg/kg | ED50 [5]: 0.56 mg/kg | AD50 [6]: 0.5 µg/kg | inhibition in vivo at 1 mg/kg [19]: 10% | Activity [8]: 0% | Activity [9]: 2.4% | Activity [10]: 1.2% | IC50 [11]: 1800 nM | IC50 [12]: 8.2 µM | IC50 [13]: 30 µM | residual activity [14]: 18% | residual activity [15]: 4.5% | residual activity [16]: 8.4%

c1cc(-c2cncc([C@H]3C[C@H]4CC[C@H]3N4)c2)ccn1 (racemic)
Ki [1]: 0.22 nM | Activity [2]: 7% | Activity [3]: 4% | ED50 [4]: 5 mg/kg | ED50 [5]: 1.76 mg/kg | AD50 [6]: 39 µg/kg | inhibition in vivo at 1 mg/kg [19]: 20% | Activity [8]: 1% | Activity [9]: 9.5% | Activity [10]: 8.1% | IC50 [11]: 7100 nM | IC50 [12]: 23 µM | IC50 [13]: 179 µM | residual activity [14]: 69% | residual activity [15]: 3.9% | residual activity [16]: 11%

Nc1cc(-c2cncc([C@H]3C[C@H]4CC[C@H]3N4)c2)ccn1 (racemic)
Ki [1]: 0.38 nM | Activity [2]: 1% | Activity [3]: 5% | Activity [20]: 0% | Activity [21]: 20% | AD50 [6]: 1 µg/kg | inhibition in vivo at 1 mg/kg [19]: 32% | Activity [8]: 0% | Activity [9]: 1.2% | Activity [10]: 12% | residual activity [14]: 44% | residual activity [15]: 5.2% | residual activity [16]: 4.2%
